Test results taken from ChEMBL document CHEMBL3244134, “Potential anticancer agents. 16. Methotrexate analogues with a modified peptide side chain” (J Med Chem, 1978).
Values joined by “and” are separate entries in the source; they are usually repeats but may differ in a detail not shown here. Identical values can stand only once.

Experiments:
[1] = Toxicity in Wistar rat administered as single dose; format: organism-based; conditions: in vivo
Method in brief: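 LD50 determined from single doses in Wistar rats, reported in mg/kg and mmol/kg.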

[2] = test system: L1210; experiment: Antitumor activity against mouse L1210 cells allografted in BDF1 mouse assessed as increase in life span at 23 mg/kg administered 7 times starting 24 hrs post challenge relative to control; format: functional; conditions: L1210, 24 h
Method in brief: (§1)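 L1210 leukemia: BDF1 mice inoculated ip with 10⁶ leukemic cells. Treatment started 24 h after inoculation, given daily in aqueous solution at pH 8.0–8.4. Survival of treated mice compared with untreated controls, expressed as %ILS = (T/C − 1) × 100.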

[3] = test system: L1210; experiment: Antitumor activity against mouse L1210 cells allografted in BDF1 mouse assessed as increase in life span at 33 mg/kg administered 6 times starting 24 hrs post challenge relative to control; format: functional; conditions: L1210, 24 h; method in brief: as §1
[4] = test system: L1210; experiment: Antitumor activity against mouse L1210 cells allografted in BDF1 mouse assessed as increase in life span at 25 mg/kg administered 6 times starting 24 hrs post challenge relative to control; format: functional; conditions: L1210, 24 h; method in brief: as §1
[5] = test system: L1210; experiment: Antitumor activity against mouse L1210 cells allografted in BDF1 mouse assessed as increase in life span at 50 mg/kg administered 6 times starting 24 hrs post challenge relative to control; format: functional; conditions: L1210, 24 h; method in brief: as §1
[6] = test system: L1210; experiment: Antitumor activity against mouse L1210 cells allografted in BDF1 mouse assessed as increase in life span at 78 mg/kg administered 9 times starting 24 hrs post challenge relative to control; format: functional; conditions: L1210, 24 h; method in brief: as §1
[7] = test system: W256; experiment: Antitumor activity against rat Walker 256 cells allografted in rat assessed as tumor growth inhibition at 60 mg/kg administered 14 times starting 7 days post challenge relative to control; conditions: W256, 7 days, read-out: TGI
[8] = test system: W256; experiment: Antitumor activity against […] 256 cells allografted in rat assessed as tumor growth inhibition at 8 mg/kg administered 14 times starting 24 hrs post challenge relative to control; format: functional; conditions: W256, 24 h, read-out: TGI
[9] = test system: L1210; experiment: Antitumor activity against mouse L1210 cells allografted in BDF1 mouse assessed as increase in life span at 10 mg/kg administered 8 times starting 24 hrs post challenge relative to control; format: functional; conditions: L1210, 24 h
Method in brief: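 BDF1 mice inoculated ip with 10⁶ L1210 leukemia cells; daily dosing in aqueous solution at pH 8.0–8.4 starting 24 h after inoculation. Increase in life span computed as %ILS = (T/C − 1) × 100.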

[10] = test system: L1210; experiment: Antitumor activity against mouse L1210 cells allografted in BDF1 mouse assessed as increase in life span at 20 mg/kg administered 7 times starting 24 hrs post challenge relative to control; format: functional; conditions: L1210, 24 h; method in brief: as §1
[11] = test system: L1210; experiment: Antitumor activity against mouse L1210 cells allografted in BDF1 mouse assessed as increase in life span at 90 mg/kg administered 9 times starting 24 hrs post challenge relative to control; format: functional; conditions: L1210, 24 h; method in brief: as §1
[12] = test system: W256; experiment: Antitumor activity against […] 256 cells allografted in rat assessed as tumor growth inhibition at 40 mg/kg administered 9 times starting 7 days post challenge relative to control; conditions: W256, 7 days, read-out: TGI
[13] = test system: L1210; experiment: Antitumor activity against mouse L1210 cells allografted in BDF1 mouse assessed as increase in life span at 45 mg/kg administered 10 times starting 24 hrs post challenge relative to control; format: functional; conditions: L1210, 24 h; method in brief: as §1

With `CN(Cc1cnc2nc(N)nc(N)c2n1)c1ccc(C(=O)NCC(=O)O)cc1` the LD50 [1] was 250 mg/kg and 650 µmol/kg and the ILS at 23 mg/kg [2] was 0%.

With `CC(NC(=O)c1ccc(N(C)Cc2cnc3nc(N)nc(N)c3n2)cc1)C(=O)O.O` (stereo not given) the ILS at 33 mg/kg [3] was 0% and the LD50 [1] was 349 mg/kg and 810 µmol/kg.

With `CN(Cc1cnc2nc(N)nc(N)c2n1)c1ccc(C(=O)NCCC(=O)O)cc1.O` the ILS at 25 mg/kg [4] was 19% and the LD50 [1] was 250 mg/kg and 580 µmol/kg.

For `CN(CC(=O)O)C(=O)c1ccc(N(C)Cc2cnc3nc(N)nc(N)c3n2)cc1.O`, the LD50 [1] was 400 mg/kg and 920 µmol/kg and the ILS at 50 mg/kg [5] was 0%.

In the case of `CCC(NC(=O)c1ccc(N(C)Cc2cnc3nc(N)nc(N)c3n2)cc1)C(=O)O` (stereo not given), the ILS at 78 mg/kg [6] is reported as 16%, the LD50 [1] is reported as 925 mg/kg and 2250 µmol/kg and the inhibition in vivo at 60 mg/kg [7] is reported as 47%.

In the case of `CN(Cc1cnc2nc(N)nc(N)c2n1)c1ccc(C(=O)NCCCC(=O)O)cc1.O`, the inhibition in vivo at 8 mg/kg [8] is reported as 55%, the LD50 [1] is reported as 106 mg/kg and 250 µmol/kg and the ILS at 10 mg/kg [9] is reported as 0%.

In the case of `CC(C)C(NC(=O)c1ccc(N(C)Cc2cnc3nc(N)nc(N)c3n2)cc1)C(=O)O` (stereo not given), the ILS at 20 mg/kg [10] is reported as 0% and the LD50 [1] is reported as 200 mg/kg and 470 µmol/kg.

For `CC(C)C[C@H](NC(=O)c1ccc(N(C)Cc2cnc3nc(N)nc(N)c3n2)cc1)C(=O)O`, the ILS at 90 mg/kg [11] was 24%.

With `CN(Cc1cnc2nc(N)nc(N)c2n1)c1ccc(C(=O)N[C@@H](Cc2ccccc2)C(=O)O)cc1.O` the inhibition in vivo at 40 mg/kg [12] was 58%, the LD50 [1] was 500 mg/kg and 1020 µmol/kg and the ILS at 45 mg/kg [13] was 14%.
